# Calls of active or inactive are those of the source. The rule behind the calls is not given here.
# How the values were obtained:
# Keap1/Nrf2 [1] = target: T1, Keap1/Nrf2 (Homo sapiens, UniProt Q14145); assay: Inhibition of human Keap1/PL-tagged human Nrf2 protein-protein interaction in human PathHunter U2OS Keap1-NRF2 Nuclear Translocation cells assessed as increase in Nrf2 translocation incubated for 3 hrs by luminescence based analysis; format: cell-based
# [2] = In vivo activation of Nrf2 in male db/db mouse assessed as increase in NQO1 mRNA expression in kidney at 100 mg/kg, po administered via gavage and measured after 6 hrs relative to control; format: functional
# Procedure, shortened: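 Fed male db/db mice (8–10 weeks) dosed 100 mg/kg by oral gavage in 1% HEC. Kidney Nqo1 mRNA measured at 6 h or 24 h and expressed as % change versus vehicle-treated mice.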
# [3] = target: Kelch-like ECH-associated protein 1 (Homo sapiens) (UniProt Q14145); assay: Binding affinity to human Keap1 BTB domain (48 to 213 residues) extracted from Escherichia coli BL21(DE3)-R3-pRARE2 cells assessed as adduct formation at 100 uM by LC-MS analysis
# [4] = target: T2, Kelch-like protein 26 (Homo sapiens) (UniProt Q53HC5); assay: Binding affinity to human KLHL26 BTB domain (34 to 161 residues) extracted from Escherichia coli BL21(DE3)-R3-pRARE2 cells assessed as adduct formation at 100 uM by LC-MS analysis
# T2 sequence (whole entry): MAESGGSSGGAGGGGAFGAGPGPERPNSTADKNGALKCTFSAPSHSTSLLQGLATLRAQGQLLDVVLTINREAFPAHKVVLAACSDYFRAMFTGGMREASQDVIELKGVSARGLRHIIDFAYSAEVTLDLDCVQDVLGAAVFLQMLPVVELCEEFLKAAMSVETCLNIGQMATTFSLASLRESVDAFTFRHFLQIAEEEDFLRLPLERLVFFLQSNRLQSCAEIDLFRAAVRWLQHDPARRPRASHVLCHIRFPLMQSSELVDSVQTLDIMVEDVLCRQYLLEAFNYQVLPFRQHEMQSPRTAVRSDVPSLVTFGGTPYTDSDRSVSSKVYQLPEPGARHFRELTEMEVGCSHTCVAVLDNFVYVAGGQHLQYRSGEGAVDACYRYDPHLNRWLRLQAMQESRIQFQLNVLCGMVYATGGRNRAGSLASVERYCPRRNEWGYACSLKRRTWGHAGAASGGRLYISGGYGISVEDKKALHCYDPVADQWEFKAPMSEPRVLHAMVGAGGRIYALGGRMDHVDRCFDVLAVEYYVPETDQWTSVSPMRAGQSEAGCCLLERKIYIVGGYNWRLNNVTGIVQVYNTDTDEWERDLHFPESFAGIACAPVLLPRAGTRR
# [5] = target: T3, RNA-binding protein 12B (Homo sapiens) (UniProt Q8IXT5); assay: Binding affinity to RBM12B at C204 residue in human MDA-MB-231 cells at 1 uM incubated for 3 hrs in presence of IAA by proteome-wide scale isoTOP ABPP method; format: cell-based
# T3 sequence (whole entry): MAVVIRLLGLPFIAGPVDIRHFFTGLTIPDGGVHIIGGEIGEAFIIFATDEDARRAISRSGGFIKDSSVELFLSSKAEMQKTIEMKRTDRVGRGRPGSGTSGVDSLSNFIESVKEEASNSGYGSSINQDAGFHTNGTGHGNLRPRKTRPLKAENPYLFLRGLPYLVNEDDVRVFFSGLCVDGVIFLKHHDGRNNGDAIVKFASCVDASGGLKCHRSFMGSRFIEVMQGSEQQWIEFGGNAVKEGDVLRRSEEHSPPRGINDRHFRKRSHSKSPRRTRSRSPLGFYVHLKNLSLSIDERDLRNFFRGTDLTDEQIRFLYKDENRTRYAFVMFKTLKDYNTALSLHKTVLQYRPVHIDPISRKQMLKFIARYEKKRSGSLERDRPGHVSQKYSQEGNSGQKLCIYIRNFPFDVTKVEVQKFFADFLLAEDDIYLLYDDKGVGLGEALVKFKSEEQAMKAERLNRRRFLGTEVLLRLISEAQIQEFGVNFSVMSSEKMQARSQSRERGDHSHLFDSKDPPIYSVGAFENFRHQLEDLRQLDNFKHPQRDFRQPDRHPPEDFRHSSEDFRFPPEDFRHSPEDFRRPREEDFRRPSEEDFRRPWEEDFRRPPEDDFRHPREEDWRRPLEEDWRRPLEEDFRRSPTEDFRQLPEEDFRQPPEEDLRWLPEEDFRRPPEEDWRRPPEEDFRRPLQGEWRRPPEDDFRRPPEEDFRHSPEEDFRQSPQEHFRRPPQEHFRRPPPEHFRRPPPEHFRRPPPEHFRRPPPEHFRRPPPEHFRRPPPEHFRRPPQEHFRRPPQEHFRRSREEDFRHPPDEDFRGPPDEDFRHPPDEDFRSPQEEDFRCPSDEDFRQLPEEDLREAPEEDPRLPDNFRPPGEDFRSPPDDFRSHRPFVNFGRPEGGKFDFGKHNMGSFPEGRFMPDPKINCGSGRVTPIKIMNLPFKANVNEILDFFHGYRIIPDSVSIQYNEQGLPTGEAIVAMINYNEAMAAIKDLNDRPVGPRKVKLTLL
# Procedure, shortened: (§1)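 Live MDA-MB-231 cells treated 3 h with compound at 1 μM, or with DMSO vehicle. 100 μM iodoacetamide-alkyne then added as a clickable cysteine-reactive probe. Cysteine competition read by isoTOP ABPP; competed peptides called at ratio R > 4.5.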
# [6] = target: T4, Perilipin-3 (Homo sapiens) (UniProt O60664); assay: Binding affinity to PLIN3 at C39 residue in human MDA-MB-231 cells at 1 uM incubated for 3 hrs in presence of IAA by proteome-wide scale isoTOP ABPP method; format: cell-based; procedure, shortened: as §1
# T4 sequence (whole entry): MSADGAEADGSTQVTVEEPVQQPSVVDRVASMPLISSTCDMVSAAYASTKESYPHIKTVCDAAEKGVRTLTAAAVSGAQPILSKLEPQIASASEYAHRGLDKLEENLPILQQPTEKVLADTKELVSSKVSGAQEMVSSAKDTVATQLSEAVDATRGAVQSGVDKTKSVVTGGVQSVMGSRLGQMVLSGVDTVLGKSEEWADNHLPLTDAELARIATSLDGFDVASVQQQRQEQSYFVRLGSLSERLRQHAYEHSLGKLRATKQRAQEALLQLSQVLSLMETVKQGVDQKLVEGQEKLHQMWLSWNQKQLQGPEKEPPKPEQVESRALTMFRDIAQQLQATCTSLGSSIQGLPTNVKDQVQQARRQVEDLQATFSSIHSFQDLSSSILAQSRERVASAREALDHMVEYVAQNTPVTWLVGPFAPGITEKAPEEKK
# [7] = target: T4, Perilipin-3 (Homo sapiens); assay: Binding affinity to PLIN3 at C60 residue in human MDA-MB-231 cells at 1 uM incubated for 3 hrs in presence of IAA by proteome-wide scale isoTOP ABPP method; format: cell-based; procedure, shortened: as §1
# [8] = In vivo activation of Nrf2 in male db/db mouse assessed as increase in NQO1 mRNA expression in kidney at 100 mg/kg, po administered via gavage and measured after 24 hrs relative to control; format: functional
# Keap1/Nrf2 [9] = target: T1, Keap1/Nrf2; assay: Inhibition of Keap1/Nrf2 protein-protein interaction in human HepG2 cells transfected with beta-lactamase under the control of ARE incubated for 16 hrs by ARE-reporter based FRET assay; format: cell-based
# in vitro [10] = format: ADME, Microsome; conditions: human, pooled liver microsomes, time < 55 min, read-out: CLH
# in vitro [11] = format: ADME, Microsome; conditions: mouse, pooled liver microsomes, time < 55 min, read-out: CLH
# [12] = Apparent permeability across apical to basolateral side in human Caco-2 cells at 10 uM incubated for 120 mins by LC-MS/MS analysis
# [13] = Efflux ratio of apparent permeability across basolateral to apical over apical to basolateral side in human Caco-2 cells at 10 uM incubated for 120 mins by LC-MS/MS analysis; conditions: caco-2, 2 h
# [14] = target: Kelch-like ECH-associated protein 1 (Homo sapiens) (UniProt Q14145); assay: Binding affinity to human Keap1 BTB domain (48 to 213 residues) extracted from Escherichia coli BL21(DE3)-R3-pRARE2 cells assessed as adduct formation by intact mass spectrometry
# Homo sapiens = species: Homo sapiens; assay: Binding affinity to human Keap1 BTB domain C151A mutant (48 to 213 residues) extracted from Escherichia coli BL21(DE3)-R3-pRARE2 cells assessed as adduct formation by intact mass spectrometry
# Fibroblast = assay: Effect on ARE signal response in Nrf2 knockout mouse embryonic fibroblast cells; format: functional, cell-based
# Mus musculus [15] = assay: Induction of NQO1 mRNA expression in C57BI6 mouse kidney at 100 mg/kg measured after 24 hrs; format: functional, organism-based
# Mus musculus [16] = assay: Induction of NQO1 mRNA expression in Nrf2-/- mouse kidney at 100 mg/kg measured after 24 hrs; format: functional, organism-based
# Mus musculus [17] = assay: Induction of NQO1 mRNA expression in C57BI6 mouse kidney at 10 mg/kg measured after 24 hrs; format: functional, organism-based
# Mus musculus [18] = assay: Induction of NQO1 mRNA expression in Nrf2-/- mouse kidney at 10 mg/kg measured after 24 hrs; format: functional, organism-based
# in vitro [19] = format: ADME, Microsome; conditions: rat, pooled liver microsomes, time < 55 min, read-out: CLH
# [20] = Cmax in male db/db mouse at 100 mg/kg, po administered via gavage and measured after 30 mins; format: ADME, organism-based; conditions: in vivo, 0.5 h
# Procedure, shortened: (§2)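 Male db/db mice (8–10 weeks), fed, single oral gavage of 100 mg/kg; vehicle 1% hydroxyethyl cellulose, except one compound given in Phosal 50PG/ethanol/PEG400.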
# [21] = AUC in male db/db mouse at 100 mg/kg, po administered via gavage and measured after 24 hrs; format: ADME, organism-based; conditions: in vivo; procedure, shortened: as §2
# [22] = Genotoxicity in human TK6 cells assessed as clastogenicity at 10 uM measured after 4 to 24 hrs by DNA damage response assay; format: toxicity, cell-based; conditions: tk6, 10 µM, time 4-24 hrs
# [23] = Genotoxicity in […] assessed as clastogenicity at 10 uM measured after 4 to 24 hrs by DNA damage response assay; format: toxicity, cell-based; conditions: time 4-24 hrs
# T1 sequence (Q16236 whole entry): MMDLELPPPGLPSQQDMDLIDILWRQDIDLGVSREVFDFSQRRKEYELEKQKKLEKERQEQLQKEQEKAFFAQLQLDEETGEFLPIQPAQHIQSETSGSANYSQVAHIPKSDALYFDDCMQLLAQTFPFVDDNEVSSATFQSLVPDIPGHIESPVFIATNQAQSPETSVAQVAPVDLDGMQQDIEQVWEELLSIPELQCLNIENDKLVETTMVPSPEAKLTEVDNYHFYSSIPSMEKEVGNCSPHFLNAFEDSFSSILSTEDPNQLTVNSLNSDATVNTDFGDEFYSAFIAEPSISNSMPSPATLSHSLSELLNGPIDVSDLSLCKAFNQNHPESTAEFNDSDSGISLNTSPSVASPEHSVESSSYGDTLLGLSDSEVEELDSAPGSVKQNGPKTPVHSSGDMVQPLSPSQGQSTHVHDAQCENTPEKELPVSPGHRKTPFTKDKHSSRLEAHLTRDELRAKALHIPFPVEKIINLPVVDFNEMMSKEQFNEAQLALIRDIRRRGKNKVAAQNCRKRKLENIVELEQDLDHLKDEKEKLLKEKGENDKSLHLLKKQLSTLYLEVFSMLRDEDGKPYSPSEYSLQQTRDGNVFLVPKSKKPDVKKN
# T1 sequence (Q14145 whole entry): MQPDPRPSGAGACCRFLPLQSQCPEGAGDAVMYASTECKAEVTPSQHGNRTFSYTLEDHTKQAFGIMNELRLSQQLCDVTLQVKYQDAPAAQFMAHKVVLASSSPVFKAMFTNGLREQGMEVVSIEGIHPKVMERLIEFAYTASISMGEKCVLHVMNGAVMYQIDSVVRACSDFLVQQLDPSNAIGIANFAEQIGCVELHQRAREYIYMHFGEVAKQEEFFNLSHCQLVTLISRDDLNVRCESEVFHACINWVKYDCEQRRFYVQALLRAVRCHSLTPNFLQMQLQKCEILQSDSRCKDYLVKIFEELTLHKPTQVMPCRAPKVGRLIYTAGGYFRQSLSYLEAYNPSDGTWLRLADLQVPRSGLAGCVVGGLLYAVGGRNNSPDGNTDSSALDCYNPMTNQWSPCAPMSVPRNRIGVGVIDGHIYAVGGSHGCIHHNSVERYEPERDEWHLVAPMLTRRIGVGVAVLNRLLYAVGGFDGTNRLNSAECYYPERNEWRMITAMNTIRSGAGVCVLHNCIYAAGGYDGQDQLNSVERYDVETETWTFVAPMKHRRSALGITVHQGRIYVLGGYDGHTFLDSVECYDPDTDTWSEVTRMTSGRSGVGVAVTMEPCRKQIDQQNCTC
# Kelch-like ECH-associated protein 1 (Homo sapiens), sequence (Q14145 whole entry, the tested form may be a part): as the sequence (Q14145 whole entry) above
structure (smiles),measurement,setting,value
Cc1ccc(S(=O)(=O)c2nc(S(=O)(=O)c3ccccc3)sc2N2CCOCC2)cc1,EC50,Keap1/Nrf2 [1],270 nM
CCS(=O)(=O)c1nc(S(=O)(=O)c2ccccc2Cl)c(N2CCN(C)C(=O)[C@H]2C)s1,Activity,[2],344%
same,Activity,[3],Active
same,Activity,[4],inactive
same,Activity,[5],Active
same,Activity,[6],Active
same,Activity,[7],Active
CN1CCN(c2sc(S(=O)(=O)C3CC3)nc2S(=O)(=O)c2ccccc2Cl)CC1=O,Activity,[2],149%
same,Activity,[8],164%
CCS(=O)(=O)c1nc(S(=O)(=O)c2ccc(-c3cccn(C)c3=O)cc2)c(N2CCN(C)C(=O)C2)s1,EC50,Keap1/Nrf2 [1],1490 nM
same,EC50,Keap1/Nrf2 [9],516 nM
same,"CLint scaled at 0.75 h, 0.1 µM",in vitro [10],8.5 mL/min/kg
same,"CLint scaled at 0.75 h, 0.1 µM",in vitro [11],22 mL/min/kg
same,"Papp A→B at 2 h, 10 µM",[12],0.74 ×10⁻⁶ cm/s
same,Ratio,[13],46
CCS(=O)(=O)c1nc(S(=O)(=O)c2ccccc2Cl)c(N2CCN(C)C(=O)C2)s1,Activity,[2],199%
same,Activity,[8],379%
same,Activity,[14],Active
same,Activity,Homo sapiens,inactive
same,Activity,Fibroblast,Not active; Compound Selectively Acts Through Keap1-Nrf2 Axis
same,Activity,Mus musculus [15],Active
same,Activity,Mus musculus [16],inactive
CC1(C)CC[C@]2(C(=O)O)CC[C@]3(C)[C@H](C(=O)C=C4[C@@]5(C)C=C(C#N)C(=O)C(C)(C)[C@@H]5CC[C@]43C)[C@@H]2C1,Activity,Mus musculus [17],Active
same,Activity,Mus musculus [18],inactive
CCS(=O)(=O)c1nc(S(=O)(=O)c2ccccc2Cl)c(N2CCP(C)(=O)CC2)s1,EC50,Keap1/Nrf2 [1],4210 nM
same,EC50,Keap1/Nrf2 [9],946 nM
same,"CLint scaled at 0.75 h, 0.1 µM",in vitro [19],5.6 mL/min/kg
same,"Papp A→B at 2 h, 10 µM",[12],1.4 ×10⁻⁶ cm/s
same,Ratio,[13],4.5
Cc1ccc(S(=O)(=O)c2nc(S(=O)(=O)c3ccccc3)sc2N2CCN(C)CC2)cc1,EC50,Keap1/Nrf2 [1],338 nM
same,EC50,Keap1/Nrf2 [9],115 nM
CCS(=O)(=O)c1nc(S(=O)(=O)c2ccccc2C#N)c(N2CCN(C)C(=O)C2)s1,Activity,[2],299%
same,Activity,[8],209%
CCP1(=O)CCN(c2sc(S(=O)(=O)CC)nc2S(=O)(=O)c2cccc(Cl)c2Cl)CC1,EC50,Keap1/Nrf2 [1],527 nM
same,EC50,Keap1/Nrf2 [9],160 nM
same,"CLint scaled at 0.75 h, 0.1 µM",in vitro [10],2.6 mL/min/kg
same,"CLint scaled at 0.75 h, 0.1 µM",in vitro [11],52 mL/min/kg
same,"CLint scaled at 0.75 h, 0.1 µM",in vitro [19],62 mL/min/kg
same,"Papp A→B at 2 h, 10 µM",[12],3 ×10⁻⁶ cm/s
same,Ratio,[13],8.7
same,Cmax,[20],6.39 µM
same,AUC,[21],8.5 µM·h
same,Activity,[2],125%
same,Activity,[8],116%
same,Activity,[3],Active
same,Activity,[4],inactive
same,Activity,[22],Non-toxic
same,Activity,[23],Non-toxic
CCS(=O)(=O)c1nc(S(=O)(=O)c2ccccc2Cl)c(N2CC3(CC3)C2)s1,EC50,Keap1/Nrf2 [1],> 32000 nM
same,EC50,Keap1/Nrf2 [9],≥ 13000 nM
C=Cc1nc(S(=O)(=O)c2ccccc2Cl)c(N2CCN(C)C(=O)C2)s1,Activity,[5],Active
CCS(=O)(=O)c1nc(S(=O)(=O)c2ccccc2C#N)c(N2CCN(C)C(=O)[C@H]2C)s1,Activity,[2],88%
same,Activity,[8],214%
same,Activity,[3],Active
same,Activity,[4],inactive
